Measurements taken from PMC6702078 (Biochemical pharmacology, 2019).

How the values were obtained:
PSA expression = PSA expression by Western blot in LNCaP expressing AR-V7; format: cell-based, human; settings: LNCaP stably expressing AR-V7, 10μM, 24 hrs
Method in brief: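 Cells were lysed in 1x SDS sample buffer (1 × 10^7 cells/ml) and boiled 5 min. PSA and AR levels were assessed by SDS-PAGE and Western blot.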

[1] = Kinetic aqueous solubility in PBS; format: physicochemical; settings: phosphate buffered saline, pH 7.4, aqueous buffer, kinetic from dmso stock
Mouse plasma stability = format: in vitro ADME; settings: for half-life at 1 μM: male, C57BL/6, mouse, pH 7.4
[2] = system: androgen-dependent LNCaP PC cells; test: Cell viability; format: cell-based, human; settings: for IC20 / IC50 / IC70 / IC90: Homo sapiens, 96 h; for IC20: read-out: ED20; for IC50: read-out: ED50; for IC70: read-out: ED70; for IC90: read-out: ED90; for effect on viability: escalating concentrations, 96 hours (Fig.5C)
[3] = Mouse liver microsome stability; format: in vitro ADME; settings: male, CD-1, mouse, liver microsomes, pH 7.4
hCYP3A4 = hCYP3A4 (Homo sapiens, UniProt P08684); test: Cytochrome P450 inhibition CYP3A4; format: in vitro ADME
hCYP3A4, sequence (P08684 whole entry): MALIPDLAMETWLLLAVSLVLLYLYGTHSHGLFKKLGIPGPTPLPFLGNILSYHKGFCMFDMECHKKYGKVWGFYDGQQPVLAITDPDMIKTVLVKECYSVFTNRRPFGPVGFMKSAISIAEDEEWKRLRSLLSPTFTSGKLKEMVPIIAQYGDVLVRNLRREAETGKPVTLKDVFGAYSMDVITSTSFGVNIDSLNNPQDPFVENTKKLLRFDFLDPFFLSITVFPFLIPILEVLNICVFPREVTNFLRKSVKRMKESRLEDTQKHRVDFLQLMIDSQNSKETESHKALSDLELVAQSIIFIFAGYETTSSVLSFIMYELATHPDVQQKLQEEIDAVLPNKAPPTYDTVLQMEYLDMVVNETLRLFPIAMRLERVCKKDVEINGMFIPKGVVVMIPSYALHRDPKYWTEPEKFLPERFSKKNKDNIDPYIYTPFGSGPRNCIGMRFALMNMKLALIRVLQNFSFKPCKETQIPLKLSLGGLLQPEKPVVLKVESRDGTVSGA

hCYP2D6 = hCYP2D6 (Homo sapiens, UniProt P10635); test: Cytochrome P450 inhibition CYP2D6; format: in vitro ADME
hCYP2D6, sequence (P10635 whole entry): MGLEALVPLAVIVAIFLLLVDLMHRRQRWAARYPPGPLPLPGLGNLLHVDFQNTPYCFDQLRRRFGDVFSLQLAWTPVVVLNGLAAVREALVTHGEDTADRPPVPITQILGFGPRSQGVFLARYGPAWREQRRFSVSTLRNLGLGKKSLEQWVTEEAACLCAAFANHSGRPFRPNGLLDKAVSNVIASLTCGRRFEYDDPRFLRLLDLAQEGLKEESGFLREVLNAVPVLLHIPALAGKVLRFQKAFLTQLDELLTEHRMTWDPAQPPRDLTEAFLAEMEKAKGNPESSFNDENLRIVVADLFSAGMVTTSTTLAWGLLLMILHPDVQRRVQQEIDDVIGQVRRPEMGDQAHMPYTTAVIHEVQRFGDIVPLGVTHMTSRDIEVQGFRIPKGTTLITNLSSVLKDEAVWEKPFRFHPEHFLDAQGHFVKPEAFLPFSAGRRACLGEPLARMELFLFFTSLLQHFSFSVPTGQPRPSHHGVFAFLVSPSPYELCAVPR

[4] = Human liver microsome stability; format: in vitro ADME; settings: both, liver microsomes, pH 7.4
hCYP2C9 = hCYP2C9 (Homo sapiens, UniProt P11712); test: Cytochrome P450 inhibition CYP2C9; format: in vitro ADME
hCYP2C9, sequence (P11712 whole entry): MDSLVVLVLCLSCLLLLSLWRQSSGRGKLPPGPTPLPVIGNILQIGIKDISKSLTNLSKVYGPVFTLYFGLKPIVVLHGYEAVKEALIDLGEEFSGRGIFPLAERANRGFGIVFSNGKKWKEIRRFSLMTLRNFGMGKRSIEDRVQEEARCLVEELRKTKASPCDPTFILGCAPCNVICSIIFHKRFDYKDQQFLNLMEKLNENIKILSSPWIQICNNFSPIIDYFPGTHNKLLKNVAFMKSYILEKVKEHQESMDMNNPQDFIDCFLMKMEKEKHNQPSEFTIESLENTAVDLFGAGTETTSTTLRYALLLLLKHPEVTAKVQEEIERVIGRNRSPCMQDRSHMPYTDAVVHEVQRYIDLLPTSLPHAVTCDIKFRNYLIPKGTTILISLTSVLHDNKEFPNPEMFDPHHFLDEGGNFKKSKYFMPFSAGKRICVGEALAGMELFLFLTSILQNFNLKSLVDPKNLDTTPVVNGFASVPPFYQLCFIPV

[5] = system: castration-resistant DU-145 PC cells; test: Cell viability; format: cell-based, human; settings: for ED20 / ED50 / ED70 / ED90: DU-145, 96 hours, CellTiter Blue; for effect on viability: DU-145, escalating concentrations, 96 hours (Fig.5E)
[6] = system: castration-resistant PC-3 PC cells; test: Cell viability; format: cell-based, human; settings: for IC20 / IC50 / IC70 / IC90: Homo sapiens, 96 h; for IC20: read-out: ED20; for IC50: read-out: ED50; for IC70: read-out: ED70; for IC90: read-out: ED90; for effect on viability: PC-3, escalating concentrations, 96 hours (Fig.5D)
[7] = system: AR transcriptional activity; test: AR luciferase reporter assay in LNCaP with R1881; format: cell-based, human; settings: R1881 2.5nM, 8 hrs
[8] = system: PARP1 enzymatic activity in PC cells; test: PARP-1 inhibitory assay in human cell culture; format: cell-based
Method in brief: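 Graded doses of test compound were added in complete medium for 24 or 48 h. Cells were lysed in SDS sample buffer at 1 × 10^7 cells/ml and boiled 5 min. Poly(ADP-ribose) was assessed by SDS-PAGE and Western blot with mouse anti-pADPr (1:500).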

[9] = system: AR transcriptional activity; test: AR luciferase reporter assay in LNCaP expressing AR-V7; format: cell-based, human; settings: LNCaP stably expressing AR-V7, luciferase, 8 hrs
[10] = system: LNCaP expressing both wild-type and constitutively active AR splice variant AR-V7; test: Cell viability; format: cell-based, human; settings: LNCaP AR-V7, 96 hours, CellTiter Blue, XLfit
PARP-1 = PARP-1 (Homo sapiens, UniProt P09874); test: PARP-1 activity assay in cell free system; format: biochemical; settings: inhibitors at 10μM; pADPr Western blot and colorimetric assay (Fig.4C-D)
PARP-1, sequence (P09874 whole entry): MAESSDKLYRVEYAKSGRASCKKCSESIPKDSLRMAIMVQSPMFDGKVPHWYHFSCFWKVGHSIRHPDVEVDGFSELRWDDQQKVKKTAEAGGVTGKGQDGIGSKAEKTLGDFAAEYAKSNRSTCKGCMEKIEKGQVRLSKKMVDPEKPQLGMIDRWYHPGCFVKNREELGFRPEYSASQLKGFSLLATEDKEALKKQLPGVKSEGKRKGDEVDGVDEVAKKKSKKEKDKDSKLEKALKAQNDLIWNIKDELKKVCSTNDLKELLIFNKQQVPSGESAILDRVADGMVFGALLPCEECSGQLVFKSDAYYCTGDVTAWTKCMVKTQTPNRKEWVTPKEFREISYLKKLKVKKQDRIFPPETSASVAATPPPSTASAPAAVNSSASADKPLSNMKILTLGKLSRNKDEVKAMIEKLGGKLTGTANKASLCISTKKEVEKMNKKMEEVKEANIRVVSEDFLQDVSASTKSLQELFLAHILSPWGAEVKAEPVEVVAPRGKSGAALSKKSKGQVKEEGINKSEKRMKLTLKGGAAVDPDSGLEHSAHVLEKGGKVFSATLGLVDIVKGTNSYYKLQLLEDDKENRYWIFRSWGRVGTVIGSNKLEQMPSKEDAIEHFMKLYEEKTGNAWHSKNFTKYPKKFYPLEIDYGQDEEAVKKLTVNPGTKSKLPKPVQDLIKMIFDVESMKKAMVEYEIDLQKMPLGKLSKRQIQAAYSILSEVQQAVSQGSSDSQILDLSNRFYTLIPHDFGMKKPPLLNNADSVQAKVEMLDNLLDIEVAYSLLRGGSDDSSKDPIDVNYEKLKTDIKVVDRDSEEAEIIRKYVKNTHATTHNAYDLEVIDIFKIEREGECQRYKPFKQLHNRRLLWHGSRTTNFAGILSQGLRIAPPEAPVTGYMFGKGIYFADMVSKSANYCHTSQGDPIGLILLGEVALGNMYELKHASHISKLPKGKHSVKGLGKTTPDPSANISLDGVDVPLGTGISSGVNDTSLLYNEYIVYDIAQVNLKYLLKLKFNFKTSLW
Method in brief: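 Commercial PARP-1 enzyme was activated by either H4 histone or endonuclease-digested plasmid DNA, with NAD and inhibitor or water, in PARP-1 reaction buffer (Tris pH 8.0, MgCl2, Triton X-100). Reactions ran 30 min at room temperature. pADPr was detected by SDS-PAGE and anti-pADPr Western blot, relative to DMSO-treated mixtures. Inhibitors were tested at 10 μM.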

solubility at 90 min [1] [µM] | half-life at 1 μM (Mouse plasma stability; mouse plasma) [min] | IC50 [2] [µM] | IC90 [2] [µM] | remaining at 1 h, 1 μM [3] [%] | IC50 (hCYP3A4) [µM] | IC50 (hCYP2D6) [µM] | half-life at 1 μM [4] [min] | microsomal CLint at 1 μM [4] [µL/min/mg] | IC50 [6] [µM] | IC90 [6] [µM] | effect on R1881-mediated AR transcriptional activity [7] | SMILES | IC20 [2] [µM] | IC70 [2] [µM] | ED20 [5] [µM] | ED50 [5] [µM] | ED70 [5] [µM] | ED90 [5] [µM] | IC20 [6] [µM] | IC70 [6] [µM] | also measured
140 | 35.9 | 2.3 | 10.1 | 87 | 1.7 | 4.4 | 1.2 | 1200 | 17.5 | 40.8 | – | C[N+]1(CC(=O)OC2CCCCCCCCCCC2)CCCCCC1.[I-] [MC-270017, 1-(2-(Cyclododecyloxy)-2-oxoethyl)-1-methylazepan-1 ium iodide] | 0.9 | 4.1 | 10.6 | 20.9 | 31.6 | 61.1 | 10.2 | 24.2 | remaining at 1 h, 1 μM [4]: 95%; IC50 (hCYP2C9): > 10 µM
– | – | – | – | – | – | – | – | – | – | – | only weak inhibitory effects | Cl.O=C(CN1CCCCC1)OC1CCCCCCCCCCC1 [FC-7218, Cyclododecyl 2-(piperidin-1-yl)acetate hydrochloride] | – | – | – | – | – | – | – | – | effect on viability [2]: no significant effect; effect on the PARP1 enzymatic activity in PC cells [8]: insignificant effect; effect on viability [5]: no significant effect; effect on viability [6]: no significant effect
191 | > 240 | 15.2 | 84.2 | 101 | 1.93 | 2.37 | 1.6 | 850 | 36.8 | 310 | only weak inhibitory effects | C[N+]1(CC(=O)NC2CCCCCCCCCCC2)CCCCC1.[I-] [FC-7220, 1-[(Cyclododecylcarbamoyl)methyl]-1-methylpiperidin-1-ium iodide] | 5.1 | 29.4 | 10.0 | 37.2 | 82.7 | 296.1 | 9.6 | 83.7 | remaining at 1 h, 1 μM [4]: 100%; IC50 (hCYP2C9): > 10 µM; PARP-1 inhibitory activity in cell free system (PARP-1): reduced anti-PARP-1 activity
110 | 118 | 11.2 | 52.1 | 88 | 3.92 | 9.25 | 1.3 | 1070 | 60.6 | 3270 | – | C[N+]1(CC(=O)OC2CCCCCCCCCCC2)CCSCC1.[I-] [MC-270021, 4-(2-(Cyclododecyloxy)-2-oxoethyl)-4-methylthiomorpholin-4-ium iodide] | 4.2 | 20.3 | – | – | – | – | 4.9 | 282 | remaining at 1 h, 1 μM [4]: 85%; IC50 (hCYP2C9): > 10 µM
125 | 57.2 | 3 | 19.4 | 98 | 2.98 | 8.54 | 1.9 | 721 | 22.4 | 85 | – | C[N+]1(CC(=O)OC2CCCCCCCCCCC2)CCCC1.[I-] [MC-270016, 1-(2-(Cyclododecyloxy)-2-oxoethyl)-1-methylpyrrolidin-1-ium iodide] | 0.9 | 6.1 | 13.3 | 38.6 | 73.9 | 208.1 | 9.6 | 37.4 | remaining at 1 h, 1 μM [4]: 92%; IC50 (hCYP2C9): > 10 µM
– | – | – | – | – | – | – | – | – | – | – | only weak inhibitory effects | Cl.O=C(CN1CCCCC1)NC1CCCCCCCCCCC1 [FC-7219, N-cyclododecyl-2-(piperidin-1-yl)acetamide hydrochloride] | – | – | – | – | – | – | – | – | effect on viability [2]: no significant effect; effect on the PARP1 enzymatic activity in PC cells [8]: insignificant effect; effect on viability [5]: no significant effect; effect on viability [6]: no significant effect
95.2 | 19.6 | 3.1 | 12.2 | 84 | 4.67 | 9.93 | 1.2 | 1150 | 14.6 | 48.1 | – | CC1(C)CC[N+](C)(CC(=O)OC2CCCCCCCCCCC2)CC1.[I-] [MC-270019, 1-(2-(Cyclododecyloxy)-2-oxoethyl)-1,4,4-trimethylpiperidin-1-ium iodide] | 1.3 | 5.2 | 10.9 | 24.6 | 40.4 | 89.1 | 6.9 | 23.1 | remaining at 1 h, 1 μM [4]: 92%; IC50 (hCYP2C9): > 10 µM

Continued, compound first:

SMILES | solubility at 90 min [1] [µM] | half-life at 1 μM (Mouse plasma stability; mouse plasma) [min] | IC50 [2] [µM] | IC90 [2] [µM] | remaining at 1 h, 1 μM [3] [%] | IC50 (hCYP3A4) [µM] | IC50 (hCYP2D6) [µM] | half-life at 1 μM [4] [min] | microsomal CLint at 1 μM [4] [µL/min/mg] | IC50 [6] [µM] | IC90 [6] [µM] | effect on R1881-mediated AR transcriptional activity [7] | IC20 [2] [µM] | IC70 [2] [µM] | ED20 [5] [µM] | ED50 [5] [µM] | ED70 [5] [µM] | ED90 [5] [µM] | IC20 [6] [µM] | IC70 [6] [µM] | also measured
CNC(=O)c1ccc(N2C(=S)N(c3ccc(C#N)c(C(F)(F)F)c3)C(=O)C2(C)C)cc1F [Enzalutamide] | – | – | – | – | – | – | – | – | – | – | – | – | – | – | – | – | – | – | – | – | effect on PSA expression (PSA expression): negligible inhibitory effect
O=C(c1cc(Cc2n[nH]c(=O)c3ccccc23)ccc1F)N1CCN(C(=O)C2CC2)CC1 [Olaparib, reference compound] | – | – | 20.4 | 4450 | – | – | – | – | – | 9.3 | 384 | only weak inhibitory effects | 0.7 | 163 | 1.2 | 7.4 | 22.0 | 125.8 | 0.9 | 39 | effect on PSA expression (PSA expression): negligible inhibitory effect; effect on AR transcriptional activity [9]: negligible inhibitory effect; ED20 [10]: 7.3 µM; ED50 [10]: 61.9 µM; ED70 [10]: 228.7 µM; ED90 [10]: 1835 µM
CCN(CC)CCOC(=O)c1ccc(N)cc1 [procaine, reference compound] | – | – | – | – | – | – | – | – | – | – | – | – | – | – | – | – | – | – | – | – | stable in PBS (Mouse plasma stability; PBS pH 7.4, 1 μM, 60 min, 37°C, typical value): 100%; degraded in plasma (Mouse plasma stability; mouse plasma, 1 μM, 60 min, 37°C, typical value): > 95%
CNCc1ccc(-c2[nH]c3cc(F)cc4c3c2CCNC4=O)cc1 [Rucaparib, reference compound] | – | – | 26.7 | 155 | – | – | – | – | – | 7 | 157 | only weak inhibitory effects | – | 52.6 | 0.9 | 5.0 | 14.8 | 82.7 | 1 | 23.2 | –
O=C(CN1CCC1)OC1CCCCCCCCCCC1 [MC-270008, Cyclododecyl 2-(azetidin-1-yl)acetate] | – | – | – | – | – | – | – | – | – | – | – | – | – | – | – | – | – | – | – | – | effect on the PARP1 enzymatic activity in PC cells [8]: insignificant effect; PARP-1 inhibitory activity in cell free system (PARP-1): diminished capacity to inhibit PARP-1
C[C@]1(c2nc3c(C(N)=O)cccc3[nH]2)CCCN1 [Veliparib, reference compound] | – | – | 55.6 | 768 | – | – | – | – | – | 70.5 | 1630 | only weak inhibitory effects | 10.6 | 153 | 6.7 | 36.7 | 104.0 | 547.2 | 9.7 | 237 | –
